Reference: ChEMBL document CHEMBL5325402, “Exploration of novel hexahydropyrrolo[1,2-e]imidazol-1-one derivatives as antiviral agents against ZIKV and USUV” (Eur J Med Chem, 2023)
Active and inactive are the calls of the source. No cut-off for these calls is given here.

What was measured:
Usutu virus [1] = assay: Antiviral activity against USUV 3345 isolate Arb276 infected in African green monkey Vero cells assessed as titer reduction in viral progeny production at 15 uM treated for 2 hrs followed by virus removal and subsequent addition of medium containing compound measured after 48 hrs by focus reduction assay; type: functional, organism-based; conditions: time 50.0 hrs
Procedure, shortened: (§1)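 Vero cells seeded 6.5 × 10^4/well, exposed in duplicate for 2 h at 37 °C to virus (MOI 0.1) mixed with compound at 5 or 15 μM. After three washes, medium containing compound was added for 48 h. Supernatants were clarified and titred on Vero by focus reduction (USUV, FFU/ml) or plaque assay (ZIKV, PFU/ml). DMSO-matched infected controls; mean of three experiments.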

[2] = Cytotoxicity against African green monkey Vero cells infected with USUV 3345 isolate Arb276 pretreated with virus for 1 hr followed by infection of cells with compound treated-virus for 20 hrs by MTS assay; type: toxicity, cell-based; conditions: chlorocebus sabaeus
Procedure, shortened: (§2)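 MTS viability assay. Cells were treated under the same conditions as the antiviral assays. Absorbance was expressed as % of medium-only cells, and CC50 was derived from the curve. Seeding densities were 1.2 × 10^4/well for Vero, 1.3 × 10^4/well for A549 and 1.6 × 10^4/well for Huh7. DMEM with 2% FBS.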

Zika virus [3] = assay: Antiviral activity against ZIKV MR766 infected in African green monkey Vero cells assessed as viral growth inhibition at 0.13 to 100 uM pretreated with cells 2 hrs prior to viral infection by time of addition assay; type: functional, organism-based; conditions: dose 0.13-100 µM
Procedure, shortened: (§3)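 Time-of-addition assay in Vero. Serial dilutions (100 to 0.13 μM) were added to cells 24 h or 2 h before infection, during the 2 h infection, or post-infection for 24 h (USUV) or 30 h (ZIKV). Cells were fixed in cold acetone-methanol (50:50) and infected cells detected by indirect immunostaining. EC50/EC90 came from variable-slope sigmoidal fits; mean of three independent experiments.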

Zika virus [4] = assay: Antiviral activity against ZIKV MR766 infected in African green monkey Vero cells assessed as viral growth inhibition at 0.13 to 100 uM pretreated with cells 24 hrs prior to viral infection by time of addition assay; type: functional, organism-based; conditions: dose 0.13-100 µM; procedure, shortened: as §3
Zika virus [5] = assay: Antiviral activity against ZIKV MR766 infected in African green monkey Vero cells assessed as viral growth inhibition at 11 to 100 uM pretreated with virus for 1 hr followed by infection of cells with compound treated-virus for 30 hrs by focus reduction assay relative to control; type: functional; conditions: dose 11-100 µM, time 31 hrs
Procedure, shortened: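 Virus (MOI 0.02) preincubated with compound 1 h at 37 °C, then mixture put on Vero cells (1.2 × 10^4/well, seeded the day before) in DMEM with 2% FBS for 30 h (ZIKV) or 20 h (USUV) at 37 °C. Fixed in cold acetone-methanol, foci immunostained with anti-flavivirus E 4G2 antibody and counted. % infection is relative to DMSO-treated wells. Screen used 100, 33 and 11 μM.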

Zika virus [6] = assay: Antiviral activity against ZIKV MR766 infected in African green monkey Vero cells assessed as titer reduction in viral progeny production at 15 uM treated for 2 hrs followed by virus removal and subsequent addition of medium containing compound measured after 48 hrs by plaque reduction assay; type: functional, organism-based; conditions: time 50.0 hrs; procedure, shortened: as §1
[7] = Cytotoxicity against human Huh-7 cells infected with USUV 3345 isolate Arb276 pretreated with virus for 1 hr followed by infection of cells with compound treated-virus for 20 hrs by MTS assay; type: toxicity, cell-based; procedure, shortened: as §2
Usutu virus [8] = assay: Antiviral activity against USUV 3345 isolate Arb276 infected in African green monkey Vero cells assessed as reduction in viral replication pretreated with virus for 1 hr followed by infection of cells with compound treated-virus for 20 hrs by focus reduction assay; type: functional, organism-based; conditions: Usutu virus, 3345, Vero; for EC90: time 21 hrs
[9] = Cytotoxicity against human A549 cells infected with USUV 3345 isolate Arb276 pretreated with virus for 1 hr followed by infection of cells with compound treated-virus for 20 hrs by MTS assay; type: toxicity, cell-based; procedure, shortened: as §2

In the case of O=C1[C@@H]2CCCN2[C@@H](c2ccc([C@H]3C[C@@H](O)[C@@H](CO)O3)cc2)N1c1ccc([N+](=O)[O-])cc1, the Activity (Usutu virus [1]) is reported as “Active”, the CC50 at 21 h [2] is reported as greater than 500 µM and the Activity (Zika virus [3]) is reported as “inactive”. The Activity (Zika virus [4]) was “Active”, the “inhibition (INH)” value (Zika virus [5]) was 100% and the Activity (Zika virus [6]) was “Active”. It also gave a CC50 at 21 h [7] greater than 500 µM, an EC50 (Usutu virus [8]) of 2.53 µM and an EC90 (Usutu virus [8]) of 3.89 µM. The CC50 at 21 h [9] was greater than 500 µM.
In the case of O=C1C[C@H](c2ccc([C@H]3N(c4ccc([N+](=O)[O-])cc4)C(=O)[C@@H]4CCCN43)cc2)O[C@@H]1CO, the Activity (Usutu virus [1]) is reported as “Active”, the CC50 at 21 h [2] is reported as greater than 500 µM and the Activity (Zika virus [3]) is reported as “inactive”. For the same molecule, the Activity (Zika virus [4]) was “Active”, the “inhibition (INH)” value (Zika virus [5]) was 100% and the Activity (Zika virus [6]) was “Active”. The CC50 at 21 h [7] was greater than 500 µM, the EC50 (Usutu virus [8]) was 2.76 µM and the EC90 (Usutu virus [8]) was 4.34 µM. The CC50 at 21 h [9] was greater than 500 µM.
